Activity calls are given as the source filed them. No cut-off for these calls is given here.
Legend:
[1] = biological target: T1, von Hippel-Lindau disease tumor suppressor/Bromodomain-containing protein 9 (Homo sapiens) (UniProt Q9H8M2+P40337); assay: PROTAC activity at VHL/BRD9 in human HeLa cells assessed as remaining BRD9 protein level at 1 uM incubated for 16 hrs by Western blot analysis relative to control; format: cell-based
Outline: (§1)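 HeLa cells treated with compound for the stated time before harvest; BRD9, BRD7 and β-actin detected by Western blot with β-actin loading control; band intensities quantified.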

[2] = biological target: T2, von Hippel-Lindau disease tumor suppressor/Bromodomain-containing protein 7 (Homo sapiens) (UniProt Q9NPI1+P40337); assay: PROTAC activity at VHL/BRD7 in human HeLa cells assessed as remaining BRD7 protein level at 1 uM incubated for 4 hrs by Western blot analysis relative to control; format: cell-based
[3] = biological target: T2, von Hippel-Lindau disease tumor suppressor/Bromodomain-containing protein 7 (Homo sapiens); assay: PROTAC activity at VHL/BRD7 in human HeLa cells assessed as remaining BRD7 protein level at 1 uM incubated for 16 hrs by Western blot analysis relative to control; format: cell-based
[4] = biological target: T2, von Hippel-Lindau disease tumor suppressor/Bromodomain-containing protein 7 (Homo sapiens); assay: PROTAC activity at VHL/BRD7 in human HeLa cells assessed as protein degradation at 1 uM incubated for 4 hrs by Western blot analysis relative to control; format: cell-based
[5] = biological target: T1, von Hippel-Lindau disease tumor suppressor/Bromodomain-containing protein 9 (Homo sapiens); assay: PROTAC activity at VHL/BRD9 in human HeLa cells assessed as protein degradation at 1 uM incubated for 4 hrs by Western blot analysis relative to control; format: cell-based; outline: as §1
[6] = biological target: T2, von Hippel-Lindau disease tumor suppressor/Bromodomain-containing protein 7 (Homo sapiens); assay: PROTAC activity at VHL/BRD7 in human HeLa cells assessed as protein degradation at 1 uM incubated for 16 hrs by Western blot analysis relative to control; format: cell-based
[7] = biological target: T1, von Hippel-Lindau disease tumor suppressor/Bromodomain-containing protein 9 (Homo sapiens); assay: PROTAC activity at VHL/BRD9 in human HeLa cells assessed as protein degradation at 1 uM incubated for 16 hrs by Western blot analysis relative to control; format: cell-based; outline: as §1
[8] = biological target: T3, Bromodomain-containing protein 9 (Homo sapiens) (UniProt Q9H8M2); assay: Binding affinity to 6His-tagged human BRD9 bromodomain (134 to 239 residues) expressed in Escherichia coli BL21 (DE3) cells assessed as change in enthalpy by ITC analysis
T3 sequence (whole entry): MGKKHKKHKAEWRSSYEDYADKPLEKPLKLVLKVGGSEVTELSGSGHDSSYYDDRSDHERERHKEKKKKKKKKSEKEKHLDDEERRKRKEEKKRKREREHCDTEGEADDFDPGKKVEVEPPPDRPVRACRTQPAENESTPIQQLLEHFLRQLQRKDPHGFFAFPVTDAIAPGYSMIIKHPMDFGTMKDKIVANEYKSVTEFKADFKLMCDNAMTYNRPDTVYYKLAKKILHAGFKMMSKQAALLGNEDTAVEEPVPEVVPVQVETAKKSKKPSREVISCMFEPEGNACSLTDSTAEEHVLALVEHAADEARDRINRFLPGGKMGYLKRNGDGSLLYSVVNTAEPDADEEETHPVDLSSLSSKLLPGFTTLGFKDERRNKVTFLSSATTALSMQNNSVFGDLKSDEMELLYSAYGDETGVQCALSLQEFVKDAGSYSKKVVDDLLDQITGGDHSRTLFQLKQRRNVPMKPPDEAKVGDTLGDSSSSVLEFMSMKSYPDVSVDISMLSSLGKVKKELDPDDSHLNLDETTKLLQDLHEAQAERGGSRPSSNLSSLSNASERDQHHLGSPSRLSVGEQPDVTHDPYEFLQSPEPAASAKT

[9] = biological target: T3, Bromodomain-containing protein 9 (Homo sapiens); assay: Binding affinity to 6His-tagged human BRD9 bromodomain (134 to 239 residues) expressed in Escherichia coli BL21 (DE3) cells assessed as gibbs free energy change by ITC analysis
[10] = biological target: T3, Bromodomain-containing protein 9 (Homo sapiens); assay: Binding affinity to 6His-tagged human BRD9 bromodomain (134 to 239 residues) expressed in Escherichia coli BL21 (DE3) cells assessed as change in entropy by ITC analysis
[11] = biological target: T4, Von Hippel-Lindau disease tumor suppressor/Elongin B/Elongin C (Homo sapiens) (UniProt P40337+Q15370+Q15369); assay: Binding affinity to 6His-tagged human VHL/ElonginC/ElonginB expressed in Escherichia coli BL21 (DE3) cells assessed as change in enthalpy by ITC analysis
[12] = biological target: T4, Von Hippel-Lindau disease tumor suppressor/Elongin B/Elongin C (Homo sapiens); assay: Binding affinity to 6His-tagged human VHL/ElonginC/ElonginB expressed in Escherichia coli BL21 (DE3) cells assessed as change in entropy by ITC analysis
[13] = biological target: T4, Von Hippel-Lindau disease tumor suppressor/Elongin B/Elongin C (Homo sapiens); assay: Negative co-operative binding affinity to 6His-tagged human VHL/ElonginC/ElonginB expressed in Escherichia coli BL21 (DE3) cells assessed as change in enthalpy in the presence of BRD9-BD as complex with compound by ITC analysis
[14] = biological target: T4, Von Hippel-Lindau disease tumor suppressor/Elongin B/Elongin C (Homo sapiens); assay: Negative co-operative binding affinity to 6His-tagged human VHL/ElonginC/ElonginB expressed in Escherichia coli BL21 (DE3) cells assessed as change in entropy in the presence of BRD9-BD as complex with compound by ITC analysis
[15] = biological target: T4, Von Hippel-Lindau disease tumor suppressor/Elongin B/Elongin C (Homo sapiens); assay: Negative co-operative binding affinity to 6His-tagged human VHL/ElonginC/ElonginB expressed in Escherichia coli BL21 (DE3) cells assessed as total gibb's free energy change in the presence of BRD9-BD as complex with compound by ITC analysis
[16] = biological target: T4, Von Hippel-Lindau disease tumor suppressor/Elongin B/Elongin C (Homo sapiens); assay: Co-operative binding affinity to 6His-tagged human VHL/ElonginC/ElonginB expressed in Escherichia coli BL21 (DE3) cells assessed as maximal intensity in the presence of BRD9-BD as complex with compound incubated for 1 hrs by AlphaLISA proximity assay
[17] = test system: A204; assay: Antiproliferative activity against human A204 cells assessed as inhibition of cell growth incubated for 7 days by CellTiterGlo assay; format: functional, cell-based; conditions: A204, 168 h
[18] = biological target: T5, Protein cereblon/Bromodomain-containing protein 9 (Homo sapiens) (UniProt Q9H8M2+Q96SW2); assay: PROTAC activity at CRBN/BRD9 in human HeLa cells assessed as remaining BRD9 protein level at 1 uM incubated for 4 hrs by Western blot analysis relative to control; format: cell-based
Outline: (§2)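 Cells given 1 µM compound before harvest: HeLa 4 h, RI-1 2 h and 8 h. BRD9, BRD7 and β-actin detected by Western blot; band intensities quantified.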

[19] = biological target: T5, Protein cereblon/Bromodomain-containing protein 9 (Homo sapiens); assay: PROTAC activity at CRBN/BRD9 in human HeLa cells assessed as remaining BRD9 protein level at 1 uM incubated for 16 hrs by Western blot analysis relative to control; format: cell-based
Outline: (§3)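 HeLa cells given 1 µM compound for 16 h before harvest. BRD9, BRD7 and β-actin detected by Western blot; band intensities quantified.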

[20] = biological target: T6, Protein cereblon/Bromodomain-containing protein 7 (Homo sapiens) (UniProt Q9NPI1+Q96SW2); assay: PROTAC activity at CRBN/BRD7 in human HeLa cells assessed as remaining BRD7 protein level at 1 uM incubated for 4 hrs by Western blot analysis relative to control; format: cell-based; outline: as §2
[21] = biological target: T6, Protein cereblon/Bromodomain-containing protein 7 (Homo sapiens); assay: PROTAC activity at CRBN/BRD7 in human HeLa cells assessed as remaining BRD7 protein level at 1 uM incubated for 16 hrs by Western blot analysis relative to control; format: cell-based; outline: as §3
[22] = biological target: T5, Protein cereblon/Bromodomain-containing protein 9 (Homo sapiens); assay: PROTAC activity at CRBN/BRD9 in human Ri-1 cells assessed as remaining BRD9 protein level at 1 uM incubated for 2 hrs by Western blot analysis relative to control; format: cell-based; outline: as §2
[23] = biological target: T6, Protein cereblon/Bromodomain-containing protein 7 (Homo sapiens); assay: PROTAC activity at CRBN/BRD7 in human Ri-1 cells assessed as remaining BRD7 protein level at 1 uM incubated for 2 hrs by Western blot analysis relative to control; format: cell-based; outline: as §2
[24] = biological target: T5, Protein cereblon/Bromodomain-containing protein 9 (Homo sapiens); assay: PROTAC activity at CRBN/BRD9 in human Ri-1 cells assessed as remaining BRD9 protein level at 1 uM incubated for 8 hrs by Western blot analysis relative to control; format: cell-based; outline: as §2
[25] = biological target: T6, Protein cereblon/Bromodomain-containing protein 7 (Homo sapiens); assay: PROTAC activity at CRBN/BRD7 in human Ri-1 cells assessed as remaining BRD7 protein level at 1 uM incubated for 8 hrs by Western blot analysis relative to control; format: cell-based; outline: as §2
[26] = biological target: T1, von Hippel-Lindau disease tumor suppressor/Bromodomain-containing protein 9 (Homo sapiens); assay: PROTAC activity at VHL/BRD9 in human HeLa cells assessed as maximal protein degradation at 10 uM incubated for 4 hrs by Western blot analysis relative to control; format: cell-based; outline: as §1
[27] = biological target: T1, von Hippel-Lindau disease tumor suppressor/Bromodomain-containing protein 9 (Homo sapiens); assay: PROTAC activity at VHL/BRD9 in human HeLa cells assessed as apparent half-life of BRD9 at 1 uM; format: cell-based
[28] = biological target: T1, von Hippel-Lindau disease tumor suppressor/Bromodomain-containing protein 9 (Homo sapiens); assay: PROTAC activity at VHL/BRD9 in human HeLa cells assessed as BRD9 protein degradation at 1 uM incubated for 4 hrs by Western blot analysis relative to control; format: cell-based; outline: as §1
[29] = biological target: T1, von Hippel-Lindau disease tumor suppressor/Bromodomain-containing protein 9 (Homo sapiens); assay: PROTAC activity at VHL/BRD9 in human HeLa cells assessed as BRD9 protein degradation at 1 uM incubated for 8 hrs by Western blot analysis; format: cell-based; outline: as §1
[30] = biological target: T1, von Hippel-Lindau disease tumor suppressor/Bromodomain-containing protein 9 (Homo sapiens); assay: PROTAC activity at VHL/BRD9 in human Ri-1 cells assessed as remaining BRD9 protein level at 1 uM incubated for 2 hrs by Western blot analysis relative to control; format: cell-based
Outline: (§4)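 Ri-1 cells exposed to compound for the stated time before harvest; BRD9, BRD7 and β-actin measured by Western blot, band intensities quantified and set against DMSO-treated control.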

[31] = biological target: T2, von Hippel-Lindau disease tumor suppressor/Bromodomain-containing protein 7 (Homo sapiens); assay: PROTAC activity at VHL/BRD7 in human Ri-1 cells assessed as remaining BRD7 protein level at 1 uM incubated for 2 hrs by Western blot analysis relative to control; format: cell-based
[32] = biological target: T1, von Hippel-Lindau disease tumor suppressor/Bromodomain-containing protein 9 (Homo sapiens); assay: PROTAC activity at VHL/BRD9 in human Ri-1 cells assessed as remaining BRD9 protein level at 1 uM incubated for 8 hrs by Western blot analysis relative to control; format: cell-based; outline: as §4
[33] = biological target: T2, von Hippel-Lindau disease tumor suppressor/Bromodomain-containing protein 7 (Homo sapiens); assay: PROTAC activity at VHL/BRD7 in human Ri-1 cells assessed as remaining BRD7 protein level at 1 uM incubated for 8 hrs by Western blot analysis relative to control; format: cell-based
[34] = biological target: T4, Von Hippel-Lindau disease tumor suppressor/Elongin B/Elongin C (Homo sapiens); assay: Co-operative binding affinity to 6His-tagged human VHL/ElonginC/ElonginB expressed in Escherichia coli BL21 (DE3) cells assessed as total gibb's free energy change in the presence of BRD9-BD as complex with compound by ITC analysis
[35] = biological target: Bromodomain-containing protein 4 (Homo sapiens) (UniProt O60885)

T2 sequence (P40337 whole entry, looked up): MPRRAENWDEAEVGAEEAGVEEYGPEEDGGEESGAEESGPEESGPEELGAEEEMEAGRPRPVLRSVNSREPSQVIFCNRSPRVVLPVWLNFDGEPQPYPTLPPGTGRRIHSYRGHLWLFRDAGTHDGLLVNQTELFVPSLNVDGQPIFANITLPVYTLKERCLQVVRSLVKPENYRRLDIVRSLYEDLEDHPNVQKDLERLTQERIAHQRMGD
T2 sequence (Q9NPI1 whole entry, looked up): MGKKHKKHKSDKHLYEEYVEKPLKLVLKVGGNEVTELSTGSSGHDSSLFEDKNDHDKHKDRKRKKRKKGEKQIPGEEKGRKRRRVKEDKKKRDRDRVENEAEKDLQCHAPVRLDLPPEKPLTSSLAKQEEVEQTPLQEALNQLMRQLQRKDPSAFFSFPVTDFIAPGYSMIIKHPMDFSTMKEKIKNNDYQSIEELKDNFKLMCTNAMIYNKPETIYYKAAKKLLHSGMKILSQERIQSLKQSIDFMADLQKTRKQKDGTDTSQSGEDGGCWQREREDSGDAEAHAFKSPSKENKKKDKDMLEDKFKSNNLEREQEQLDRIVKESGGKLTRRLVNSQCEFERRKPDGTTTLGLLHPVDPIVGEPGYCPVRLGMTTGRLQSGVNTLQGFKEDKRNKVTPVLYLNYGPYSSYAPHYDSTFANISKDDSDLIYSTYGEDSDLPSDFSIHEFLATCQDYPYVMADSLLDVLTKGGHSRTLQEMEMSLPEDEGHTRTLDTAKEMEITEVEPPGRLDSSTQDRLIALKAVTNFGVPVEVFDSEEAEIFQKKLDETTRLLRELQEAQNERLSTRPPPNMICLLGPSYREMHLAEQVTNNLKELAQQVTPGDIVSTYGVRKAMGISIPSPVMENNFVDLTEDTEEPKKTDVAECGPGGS
T1 sequence (P40337 whole entry, looked up, one chain of several): as the sequence (P40337 whole entry, looked up) above
T4 sequence (P40337 whole entry, looked up): as above
T4 sequence (Q15369 whole entry, looked up): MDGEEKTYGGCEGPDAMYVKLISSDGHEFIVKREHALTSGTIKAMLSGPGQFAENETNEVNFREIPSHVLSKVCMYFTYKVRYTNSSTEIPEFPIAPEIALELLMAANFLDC
T4 sequence (Q15370 whole entry, looked up): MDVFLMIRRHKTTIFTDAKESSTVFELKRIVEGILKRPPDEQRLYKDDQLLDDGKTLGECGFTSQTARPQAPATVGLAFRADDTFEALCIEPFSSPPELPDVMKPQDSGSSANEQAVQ
T6 sequence (Q96SW2 whole entry, looked up): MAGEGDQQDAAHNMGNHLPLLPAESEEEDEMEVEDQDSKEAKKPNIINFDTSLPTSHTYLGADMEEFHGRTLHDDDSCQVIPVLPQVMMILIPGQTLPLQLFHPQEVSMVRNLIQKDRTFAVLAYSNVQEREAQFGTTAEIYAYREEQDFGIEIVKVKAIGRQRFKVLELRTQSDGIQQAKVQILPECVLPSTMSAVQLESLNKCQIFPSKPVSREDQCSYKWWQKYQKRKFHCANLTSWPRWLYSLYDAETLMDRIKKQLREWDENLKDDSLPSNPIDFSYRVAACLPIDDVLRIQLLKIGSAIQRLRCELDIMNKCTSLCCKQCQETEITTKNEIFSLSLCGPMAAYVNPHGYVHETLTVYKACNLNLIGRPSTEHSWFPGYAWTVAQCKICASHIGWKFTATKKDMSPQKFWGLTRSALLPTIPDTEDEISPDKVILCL
T6 sequence (Q9NPI1 whole entry, looked up): as the sequence (Q9NPI1 whole entry, looked up) above
T5 sequence (Q96SW2 whole entry, looked up, one chain of several): as the sequence (Q96SW2 whole entry, looked up) above

SMILES: COc1cc(-c2cn(C)c(=O)c3cnccc23)cc(OC)c1CN1CCN(CCOCCOCC(=O)N[C@H](C(=O)N2C[C@H](O)C[C@H]2C(=O)NCc2ccc(-c3scnc3C)cc2)C(C)(C)C)CC1
- Activity [1]: 70%
- Activity [2]: 68%
- Activity [3]: 83%
- Activity [4]: 20%
- Activity [5]: 20%
- Activity [6]: 30%
- Activity [7]: 30%
- deltaH [8]: -12.5 kcal/mol
- deltaG [9]: -10.7 kcal/mol
- -TdeltaS [10]: 1.8 kcal/mol
- deltaH [11]: -15.2 kcal/mol
- -TdeltaS [12]: 4.9 kcal/mol
- deltaH [13]: -6.4 kcal/mol
- -TdeltaS [14]: -3.3 kcal/mol
- deltaG [15]: -20.4 kcal/mol
- Activity [16]: 1 10^6No_unit

SMILES: COc1cc(-c2cn(C)c(=O)c3cnccc23)cc(OC)c1CN1CCN(CCOCCOCC(=O)NCCNc2cccc3c2C(=O)N(C2CCC(=O)NC2=O)C3=O)CC1 (stereo not given)
- IC50 [17]: 305 nM
- Activity [18]: 6%
- Activity [19]: 7%
- Activity [20]: 81%
- Activity [21]: 97%
- Activity [22]: 5%
- Activity [23]: 158%
- Activity [24]: 2%
- Activity [25]: 225%

SMILES: COc1cc(-c2cn(C)c(=O)c3cnccc23)cc(OC)c1CN1CCN(CCOCCOCCOc2cc(-c3scnc3C)ccc2CNC(=O)[C@@H]2C[C@@H](O)CN2C(=O)[C@@H](NC(=O)C2(F)CC2)C(C)(C)C)CC1
- Activity [1]: 36%
- Activity [2]: 7%
- Activity [3]: 90%
- Activity [5]: 60%
- Emax [26]: 80%
- T1/2 [27]: 3.47 h
- Activity [28]: > 50%
- Activity [29]: Active
- Activity [30]: 68%
- Activity [31]: 127%
- Activity [32]: 100%
- Activity [33]: 145%
- deltaG [34]: -20.7 kcal/mol
- Activity [16]: 1.56 10^6No_unit

SMILES: Cc1ncsc1-c1ccc(CNC(=O)[C@@H]2C[C@@H](O)CN2C(=O)[C@@H](NC(=O)COCCOCCOCCNC(=O)C[C@@H]2N=C(c3ccc(Cl)cc3)c3c(sc(C)c3C)-n3c(C)nnc32)C(C)(C)C)cc1
- deltaG [35]: -22.2 kcal/mol

Reference: ChEMBL document CHEMBL5260840 (J Med Chem, 2019)
